In ChEMBL document CHEMBL4043172, “Constructing novel dihydrofuran and dihydroisoxazole analogues of isocombretastatin-4 as tubulin polymerization inhibitors through [3+2] reactions” (Bioorg Med Chem, 2017):
The source made the active and inactive calls. No cut-off for these calls is given here.

Legend:
Sus scrofa [1] = species: Sus scrofa; test: Inhibition of porcine brain tubulin polymerization at 3 uM incubated for 80 mins by fluorescence based spectrophotometry
Outline: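 Fluorescence-based kit assay. Tubulin (10 mg/mL) in buffer 1 with tubulin glycerol buffer and GTP (100 mM stock) was incubated with compound at 3 µM, with DMSO as vehicle control, at 37 °C for 80 min. Polymerization was followed as the fluorescence increase, read every minute at 360 nm excitation and 460 nm emission.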

HeLa = test: Cytotoxicity against human HeLa cells assessed as reduction in cell viability incubated for 48 hrs by SRB assay; format: functional, cell-based
Outline: (§1)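 SRB colorimetric antiproliferative assay. Cells were grown in RPMI-1640 with 10% heat-inactivated FBS and penicillin/streptomycin at 37 °C and 5% CO2, and compound-exposed for 48 h. IC50 is the concentration causing 50% inhibition of cell viability, given as mean ± SD of three determinations.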

PC-3 [2] = test: Cytotoxicity against human PC3 cells assessed as reduction in cell viability incubated for 48 hrs by SRB assay; format: functional, cell-based; settings: PC-3, 48 h; outline: as §1
Sus scrofa [3] = species: Sus scrofa; test: Induction of porcine brain tubulin polymerization at 3 uM incubated for 80 mins by fluorescence based spectrophotometry
Outline: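 Fluorescence-based cell-free kit assay. Tubulin (10 mg/mL) in buffer 1 with tubulin glycerol buffer and GTP (100 mM stock) was incubated with compound or DMSO vehicle for 80 min at 37 °C. Polymerization was followed as fluorescence increase read every minute at 360 nm excitation and 460 nm emission.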

PC-3 [4] = test: Cell cycle arrest in human PC3 cells assessed as accumulation at G0/G1 phase at 0.5 uM incubated for 24 hrs by propidium iodide staining based FACS assay (reference value: 62.5%); format: functional
Outline: (§2)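 PC-3 cells in RPMI-1640 with 10% FBS at 37 °C and 5% CO2. Cells were plated at 1.0×10^5 cells/mL and pre-incubated 24 h, then treated. They were collected by centrifugation, fixed in 70% ethanol overnight at 4 °C, resuspended in PBS with RNase A and propidium iodide, and analysed by flow cytometry for phase distribution against untreated control.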

PC-3 [5] = test: Cell cycle arrest in human PC3 cells assessed as accumulation at G2/M phase at 0.5 uM incubated for 24 hrs by propidium iodide staining based FACS assay (reference value: 14%); format: functional; outline: as §2
PC-3 [6] = test: Cell cycle arrest in human PC3 cells assessed as accumulation at S phase at 0.5 uM incubated for 24 hrs by propidium iodide staining based FACS assay (reference value: 23.5%); format: functional; outline: as §2
Homo sapiens [7] = species: Homo sapiens; test: Inhibition of tubulin polymerization in human PC3 cells assessed as disruption of microtubule network at 1 uM incubated for 48 hrs by immunohistochemistry; format: cell-based
Outline: (§3)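 PC-3 cells were treated for 48 h, then fixed with 4% paraformaldehyde for 30 min and permeabilized with 0.1% Triton X-100 at 4 °C in the dark for 30 min. After blocking in PBS with 5% BSA, cells took anti-α-tubulin (1:500) overnight at 4 °C, then TRITC goat anti-rabbit IgG (1:500) for 1 h at RT. Nuclei were DAPI-stained and imaged by fluorescence microscopy at 20×.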

PC-3 [8] = test: Cell cycle arrest in human PC3 cells assessed as accumulation at S phase at 1 uM incubated for 24 hrs by propidium iodide staining based FACS assay (reference value: 23.5%); format: functional; outline: as §2
PC-3 [9] = test: Cell cycle arrest in human PC3 cells assessed as accumulation at G2/M phase at 1 uM incubated for 24 hrs by propidium iodide staining based FACS assay (reference value: 14%); format: functional; outline: as §2
Homo sapiens [10] = species: Homo sapiens; test: Inhibition of tubulin polymerization in human PC3 cells assessed as disruption of microtubule network at 0.02 uM incubated for 48 hrs by immunohistochemistry; format: cell-based; settings: 1 uM, in the assay text read “at 1 uM” for “at 0.02 uM”; outline: as §3
PC-3 [11] = test: Cell cycle arrest in human PC3 cells assessed as accumulation at G0/G1 phase at 1 uM incubated for 24 hrs by propidium iodide staining based FACS assay (reference value: 62.5%); format: functional; outline: as §2
[12] = (§4) Inhibition of porcine brain tubulin polymerization incubated for 80 mins by fluorescence based spectrophotometry; parameters: species or system Sus scrofa
Outline: (§5)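 Cell-free fluorescence kit assay. Tubulin (10 mg/mL) in buffer 1 with tubulin glycerol buffer and GTP (100 mM stock) was exposed to compound or DMSO for 80 min at 37 °C. Fluorescence (ex 360 nm, em 460 nm) was read each minute. IC50 was derived from five concentrations: 3, 5, 10, 20 and 40 μM.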

Sus scrofa [13] = species: Sus scrofa; test: as §4; outline: as §5
PC-3 [14] = test: Cell cycle arrest in human PC3 cells assessed as accumulation at G2/M phase at 0.05 uM incubated for 24 hrs by propidium iodide staining based FACS assay (reference value: 14%); format: functional; outline: as §2
PC-3 [15] = test: Cell cycle arrest in human PC3 cells assessed as accumulation at G0/G1 phase at 0.05 uM incubated for 24 hrs by propidium iodide staining based FACS assay (reference value: 62.5%); format: functional; outline: as §2
PC-3 [16] = test: Cell cycle arrest in human PC3 cells assessed as accumulation at S phase at 0.05 uM incubated for 24 hrs by propidium iodide staining based FACS assay (reference value: 23.5%); format: functional; outline: as §2

| SMILES | IC50 (HeLa) | IC50 (PC-3 [2]) | further results |
| --- | --- | --- | --- |
| C=C(c1ccc(OC)c(O)c1)c1cc(OC)c(OC)c(OC)c1 | 0.085 µM | 0.001 µM | inhibition (Sus scrofa [1]): Active |
| CC(=O)O[C@H]1C(=O)[C@@]2(C)[C@H]([C@H](OC(=O)c3ccccc3)[C@]3(O)C[C@H](OC(=O)[C@H](O)[C@@H](NC(=O)c4ccccc4)c4ccccc4)C(C)=C1C3(C)C)[C@]1(OC(C)=O)CO[C@@H]1C[C@@H]2O | – | – | Activity (Sus scrofa [3]): Active |
| CCC(=O)C1=C(CC)OC(c2ccc(OC)c(O)c2)(c2cc(OC)c(OC)c(OC)c2)C1 (stereo unspecified) | > 10 µM | 8.47 µM | – |
| COc1ccc([C@]2(c3cc(OC)c(OC)c(OC)c3)CC3=C(CCCC3=O)O2)cc1O | > 10 µM | 15.1 µM | – |
| COc1ccc(C2=NOC(c3ccc(OC)c(O)c3)(c3cc(OC)c(OC)c(OC)c3)C2)cc1O (stereo unspecified) | > 10 µM | > 10 µM | – |
| CCCCC1(c2cc(OC)c(OC)c(OC)c2)CC(C(=O)c2ccccc2)=C(c2ccccc2)O1 (stereo unspecified) | > 10 µM | > 10 µM | – |
| COc1ccc(C2(c3cc(OC)c(OC)c(OC)c3)CC(c3ccc(O)cc3)=NO2)cc1O (stereo unspecified) | 7.57 µM | > 10 µM | – |
| COc1ccc(C2(c3cc(OC)c(OC)c(OC)c3)CC(c3ccc(Cl)cc3)=NO2)cc1O (stereo unspecified) | 3.29 µM | 0.47 µM | Activity (PC-3 [4]): 23.2%; Activity (PC-3 [5]): 63.5%; Activity (PC-3 [6]): 13.3%; inhibition (Homo sapiens [7]): Active; Activity (PC-3 [8]): 8.8%; Activity (PC-3 [9]): 84.5%; inhibition (Homo sapiens [10]): Active; Activity (PC-3 [11]): 6.7%; IC50 [12]: 30.7 µM; inhibition (Sus scrofa [13]): Dose-dependent effect |
| COc1ccc(/C=C\c2cc(OC)c(OC)c(OC)c2)cc1O [COMBRETASTATIN A4] | 0.53 µM | 0.007 µM | Activity (PC-3 [14]): 71.9%; inhibition (Sus scrofa [1]): Active; Activity (PC-3 [15]): 6.8%; Activity (PC-3 [16]): 21.3% |
| CCCCC1(c2cc(OC)c(OC)c(OC)c2)CC(C#N)=C(C(C)(C)C)O1 (stereo unspecified) | > 10 µM | > 10 µM | – |
| CCCCC1(c2cc(OC)c(OC)c(OC)c2)CC(c2ccc(Cl)cc2OC)=NO1 (stereo unspecified) | > 10 µM | > 10 µM | – |
| COc1ccc(C2(c3cc(OC)c(OC)c(OC)c3)CC(c3ccc([N+](=O)[O-])cc3)=NO2)cc1O (stereo unspecified) | > 10 µM | > 10 µM | – |
| COc1ccc(C2(c3cc(OC)c(OC)c(OC)c3)CC(c3ccc(O)c(OC)c3)=NO2)cc1O (stereo unspecified) | > 10 µM | > 10 µM | – |
| COc1ccc(C2(c3cc(OC)c(OC)c(OC)c3)CC(C#N)=C(c3ccc(Cl)c(Cl)c3)O2)cc1O (stereo unspecified) | > 10 µM | > 10 µM | – |
| COc1ccc(C2(c3cc(OC)c(OC)c(OC)c3)CC(c3ccc(Cl)cc3OC)=NO2)cc1O (stereo unspecified) | > 10 µM | > 10 µM | – |
| COc1ccc([C@]2(c3cc(OC)c(OC)c(OC)c3)CC(C#N)=C(c3ccccc3)O2)cc1O | > 10 µM | 10.2 µM | – |
| CCCCC1(c2cc(OC)c(OC)c(OC)c2)CC(c2ccc(Cl)cc2)=NO1 (stereo unspecified) | > 10 µM | > 10 µM | – |
| COc1ccc(C2(c3cc(OC)c(OC)c(OC)c3)CC(c3ccccn3)=NO2)cc1O (stereo unspecified) | > 10 µM | > 10 µM | – |
| COc1ccc(C2(c3cc(OC)c(OC)c(OC)c3)CC(c3ccccc3)=NO2)cc1O (stereo unspecified) | > 10 µM | > 10 µM | – |
| COc1ccc(C2(c3cc(OC)c(OC)c(OC)c3)CC(c3ccccc3Cl)=NO2)cc1O (stereo unspecified) | 3.27 µM | 0.81 µM | – |
| COc1ccc(C2(c3cc(OC)c(OC)c(OC)c3)CC(C(=O)c3ccccc3)=C(C)O2)cc1O (stereo unspecified) | > 10 µM | > 10 µM | – |

| SMILES | IC50 (HeLa) | IC50 (PC-3 [2]) | further results |
| --- | --- | --- | --- |
| CCCCC1(c2cc(OC)c(OC)c(OC)c2)CC(C#N)=C(c2ccc(Cl)cc2)O1 (stereo unspecified) | > 10 µM | > 10 µM | – |
| COc1ccc(C2(c3cc(OC)c(OC)c(OC)c3)CC(C#N)=C(c3ccc(C)cc3)O2)cc1O (stereo unspecified) | > 10 µM | 6.99 µM | – |
| COc1ccc(C2(c3cc(OC)c(OC)c(OC)c3)CC(c3ccc(O)c(O)c3)=NO2)cc1O (stereo unspecified) | > 10 µM | 9.56 µM | – |
| COc1ccc(C2(c3cc(OC)c(OC)c(OC)c3)CC(C(=O)C(F)(F)F)=C(C)O2)cc1O (stereo unspecified) | > 10 µM | 9.45 µM | – |
| COc1ccc(C2(c3cc(OC)c(OC)c(OC)c3)CC(c3ccccc3[N+](=O)[O-])=NO2)cc1O (stereo unspecified) | > 10 µM | 8.21 µM | – |
| COc1ccc(C2(c3cc(OC)c(OC)c(OC)c3)CC(C#N)=C(c3ccc(Br)cc3)O2)cc1O (stereo unspecified) | > 10 µM | > 10 µM | – |
| COc1ccc(C2(c3cc(OC)c(OC)c(OC)c3)CC(C#N)=C(c3ccccc3Cl)O2)cc1O (stereo unspecified) | > 10 µM | 0.79 µM | – |
| COc1ccc(C2(c3cc(OC)c(OC)c(OC)c3)CC(c3cc(OC)c(OC)c(OC)c3Cl)=NO2)cc1O (stereo unspecified) | > 10 µM | 8.63 µM | – |
| CCCCC1(c2cc(OC)c(OC)c(OC)c2)CC(c2ccc(O)c(OC)c2)=NO1 (stereo unspecified) | > 10 µM | > 10 µM | – |
| COc1ccc(C2(c3cc(OC)c(OC)c(OC)c3)CC(C(C)=O)=C(C)O2)cc1O (stereo unspecified) | > 10 µM | 6.37 µM | – |
| COc1ccc(C2=NOC(c3ccc(OC)c(O)c3)(c3cc(OC)c(OC)c(OC)c3)C2)cc1 (stereo unspecified) | > 10 µM | > 10 µM | – |
| COc1ccc(C2=C(C#N)CC(c3ccc(OC)c(O)c3)(c3cc(OC)c(OC)c(OC)c3)O2)cc1 (stereo unspecified) | > 10 µM | > 10 µM | – |
| COc1ccc([C@@]2(c3cc(OC)c(OC)c(OC)c3)CC3=C(CCCC3=O)O2)cc1O | > 10 µM | 17 µM | – |
| COc1ccc(C2(c3cc(OC)c(OC)c(OC)c3)CC(C#N)=C(c3ccc(F)cc3)O2)cc1O (stereo unspecified) | 7.21 µM | 0.81 µM | – |
| COc1ccc(C2(c3cc(OC)c(OC)c(OC)c3)CC(C#N)=C(c3cccs3)O2)cc1O (stereo unspecified) | > 10 µM | 4.8 µM | – |
| COc1ccc(C2(c3cc(OC)c(OC)c(OC)c3)CC(C#N)=C(C(C)(C)C)O2)cc1O (stereo unspecified) | > 10 µM | > 10 µM | – |
| COc1ccc(C2(c3cc(OC)c(OC)c(OC)c3)CC(C#N)=C(c3ccc(Cl)cc3)O2)cc1O (stereo unspecified) | > 10 µM | 0.86 µM | – |
| COc1ccc([C@@]2(c3cc(OC)c(OC)c(OC)c3)CC(C#N)=C(c3ccccc3)O2)cc1O | > 10 µM | 9.47 µM | – |
| COc1ccc(C2(c3cc(OC)c(OC)c(OC)c3)CC(C(=O)c3ccccc3)=C(c3ccccc3)O2)cc1O (stereo unspecified) | 2.32 µM | 0.78 µM | – |
| COc1ccc(C2(c3cc(OC)c(OC)c(OC)c3)CC(c3ccc(C)cc3)=NO2)cc1O (stereo unspecified) | 4.45 µM | 0.85 µM | – |
